Broadly, the half-life is how long it takes for the measured level to halve. Usually bioavailability stands for dose-corrected exposure relative to a reference, in per cent. A word on the Tmax: it is the time at which the peak concentration occurs. As usually defined, the IC50 is the point on the concentration scale where inhibition reaches its midpoint. One may read the Cmax as the highest concentration seen after dosing.

Results on 1 molecule are retold here after ChEMBL document CHEMBL1138494, “Human glucagon receptor antagonists with thiazole cores. A novel series with superior pharmacokinetic properties” (J Med Chem, 2009).

A value given as a limit tells only on which side of the number the result lay.

The nature of data set [1]: Clearance in fasted Sprague-Dawley rat at 1.9 mg/kg, iv and 3.9 mg/kg, po by HTLC-MS/MS analysis. The data set is classed as ADME, organism-based. As to conditions: in vivo. In short, it runs like this: (§1)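 Rats were dosed intravenously and perorally in separate arms, and plasma concentration-time profiles were obtained. Half-life was taken from the iv arm. Clearance, oral bioavailability, Cmax and Tmax were derived from the profiles.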

A short description of data set [2]: Half life in fasted Sprague-Dawley rat plasma at 1.9 mg/kg, iv by HTLC-MS/MS analysis. The data set is classed as ADME, organism-based. On the set-up: dose 1.9 mg/kg, route intravenous. In short, it runs like this: as §1
Data set [3] can be described thus: Oral bioavailability in fasted Sprague-Dawley rat at 3.9 mg/kg by HTLC-MS/MS analysis. As to conditions: in vivo. It counts as ADME, organism-based. The essentials: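 Separate intravenous and peroral dosing arms per compound, with plasma concentration followed against time. Oral bioavailability (F_po) is reported per compound together with the intravenous half-life and clearance. The dose used for each arm is listed per compound.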

Data set [4] is described as follows: Tmax in fasted Sprague-Dawley rat at 1.9 mg/kg, iv and 3.9 mg/kg, po by HTLC-MS/MS analysis. The data set is classed as ADME, organism-based. Particulars: in vivo. The essentials:
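Plasma concentration–time profiles were recorded after separate intravenous and peroral dosing at the per-compound doses listed. T_max is reported in min alongside C_max (ng/mL), intravenous half-life and clearance ((mL/min)/kg).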

The species entered for data set [5] is Homo sapiens. Briefly: Selectivity ratio of IC50 for human recombinant glucagon receptor to IC50 for human recombinant GIPR. The essentials:
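Competition binding of compounds to recombinant human glucagon and GIP receptors on BHK cell membranes, run in parallel as a scintillation proximity assay and, for selected compounds, as a membrane filtration assay.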

In another data set the target is Glucagon receptor (Homo sapiens, UniProt P47871). The experiment in a line: Displacement of [125I]porcine glucagon from human recombinant glucagon receptor expressed in BHK cells by scintillation proximity assay. The data set is classed as cell-based. A general note: In a radioligand displacement assay an active substance lowers the binding of a labelled ligand.

A short description of data set [6]: Cmax in fasted Sprague-Dawley rat at 1.9 mg/kg, iv and 3.9 mg/kg, po by HTLC-MS/MS analysis. It counts as ADME, organism-based. Particulars: in vivo. In short, it runs like this:
as §1

Data set [7] deals with T1, Gastric inhibitory polypeptide receptor (Homo sapiens, UniProt P48546).
T1 sequence (P48546 whole entry): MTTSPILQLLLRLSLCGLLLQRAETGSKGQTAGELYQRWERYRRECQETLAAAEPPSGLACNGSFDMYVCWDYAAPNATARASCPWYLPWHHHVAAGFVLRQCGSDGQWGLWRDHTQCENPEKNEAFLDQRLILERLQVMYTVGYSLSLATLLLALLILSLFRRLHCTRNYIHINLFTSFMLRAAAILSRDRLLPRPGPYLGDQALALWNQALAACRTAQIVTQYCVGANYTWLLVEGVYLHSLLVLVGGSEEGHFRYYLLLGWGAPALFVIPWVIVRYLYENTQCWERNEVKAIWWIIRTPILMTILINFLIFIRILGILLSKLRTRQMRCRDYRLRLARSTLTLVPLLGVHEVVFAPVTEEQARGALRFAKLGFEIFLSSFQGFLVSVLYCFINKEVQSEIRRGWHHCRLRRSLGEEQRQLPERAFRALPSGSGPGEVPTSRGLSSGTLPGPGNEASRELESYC
The experiment in a line: Displacement of [125I]porcine GIP from human recombinant GIPR receptor expressed in BHK cells by scintillation proximity assay. It counts as cell-based.

For data set [8], the species on record is Homo sapiens. Briefly: Selectivity for human recombinant glucagon receptor over human GLP1R.

Chain of Glucagon receptor (P47871 whole entry): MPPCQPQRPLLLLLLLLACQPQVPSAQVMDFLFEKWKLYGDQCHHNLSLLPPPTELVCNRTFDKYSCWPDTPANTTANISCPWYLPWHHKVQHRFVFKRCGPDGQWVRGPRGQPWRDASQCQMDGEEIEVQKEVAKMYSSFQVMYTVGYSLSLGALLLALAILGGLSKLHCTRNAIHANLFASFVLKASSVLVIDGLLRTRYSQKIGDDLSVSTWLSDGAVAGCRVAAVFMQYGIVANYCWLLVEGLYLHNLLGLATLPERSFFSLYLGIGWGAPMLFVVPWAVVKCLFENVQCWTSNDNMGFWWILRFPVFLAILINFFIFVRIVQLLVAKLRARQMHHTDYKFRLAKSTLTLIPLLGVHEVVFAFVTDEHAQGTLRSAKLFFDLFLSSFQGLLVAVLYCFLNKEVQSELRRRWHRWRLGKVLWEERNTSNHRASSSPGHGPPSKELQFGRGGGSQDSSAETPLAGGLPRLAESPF

In [1], `O=C(O)CCNC(=O)c1ccc(CN(c2ccc(C3=CCCCC3)cc2)c2nc(-c3ccc(C(F)(F)F)cc3)cs2)cc1` had a clearance of 44 mL/min/kg. Moreover, the half-life in data set [2] came to 35 min. For the same molecule, the bioavailability in data set [3] was found to be 3%. In [4], the Tmax was 30 min. For the same molecule, the figures for the fold change (FC) in the data set listed under Homo sapiens [5] and in the data set listed under Homo sapiens [8] were 5 and above 50, respectively. Further, the IC50 on Glucagon receptor is 48 nM; in data set [7], 368 nM. In [6], the Cmax amounted to 36 ng/mL.
